This is an account of results in ChEMBL document CHEMBL1145023, “Homology modeling of rat and human cytochrome P450 2D (CYP2D) isoforms and computational rationalization of experimental ligand-binding specificities” (J Med Chem, 2003).

Type in all cases: ADME
One assay addresses T1, Cytochrome P450 2D4 (Rattus norvegicus, UniProt Q64680).
T1 sequence (Q64680 whole entry): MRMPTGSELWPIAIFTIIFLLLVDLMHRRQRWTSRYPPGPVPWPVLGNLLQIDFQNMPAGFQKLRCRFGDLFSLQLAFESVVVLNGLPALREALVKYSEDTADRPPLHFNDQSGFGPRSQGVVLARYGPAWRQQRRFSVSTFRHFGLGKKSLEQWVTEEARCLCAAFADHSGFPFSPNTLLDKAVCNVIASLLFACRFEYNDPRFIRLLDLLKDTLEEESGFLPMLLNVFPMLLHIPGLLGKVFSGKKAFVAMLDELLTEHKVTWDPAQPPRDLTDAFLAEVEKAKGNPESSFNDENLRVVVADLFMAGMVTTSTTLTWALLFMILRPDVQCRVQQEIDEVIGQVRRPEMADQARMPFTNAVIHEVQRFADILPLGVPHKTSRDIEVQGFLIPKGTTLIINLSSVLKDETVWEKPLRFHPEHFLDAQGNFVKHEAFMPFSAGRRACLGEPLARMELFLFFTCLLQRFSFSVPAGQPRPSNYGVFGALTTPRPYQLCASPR
Kind of assay: Inhibition of MAMC O-dealkylation mediated by rat Cytochrome P450 2D4 expressed in Saccharomyces cerevisiae. The gist of the method:
(§1)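 Rat CYP2D isozymes are singly expressed in S. cerevisiae and used as microsomes in 100 mM phosphate, pH 7.4, at 37 °C. MAMC is 100 μM final, with or without varying inhibitor, after a 5 min preincubation. NADPH-regenerating system is added to start the reaction.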

The target in another assay is T2, Cytochrome P450 2D26 (Rattus norvegicus, UniProt P10634).
T2 sequence (P10634 whole entry): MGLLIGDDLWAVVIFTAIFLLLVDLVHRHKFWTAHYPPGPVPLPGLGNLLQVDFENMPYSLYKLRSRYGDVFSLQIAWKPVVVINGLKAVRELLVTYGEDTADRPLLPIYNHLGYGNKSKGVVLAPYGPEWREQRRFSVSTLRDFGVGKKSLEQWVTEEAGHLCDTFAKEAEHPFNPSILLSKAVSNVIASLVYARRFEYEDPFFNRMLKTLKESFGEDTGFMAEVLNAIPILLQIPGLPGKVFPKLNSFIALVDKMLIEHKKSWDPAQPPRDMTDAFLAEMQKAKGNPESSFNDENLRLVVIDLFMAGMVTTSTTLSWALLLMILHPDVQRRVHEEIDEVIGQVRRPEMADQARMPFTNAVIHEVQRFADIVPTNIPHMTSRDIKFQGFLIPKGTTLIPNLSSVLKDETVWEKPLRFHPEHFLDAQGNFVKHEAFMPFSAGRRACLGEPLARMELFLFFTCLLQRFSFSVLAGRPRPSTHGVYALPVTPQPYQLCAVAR
Kind of assay: Inhibition of MAMC O-dealkylation mediated by rat Cytochrome P450 2D2 expressed in Saccharomyces cerevisiae. An outline of the steps:
as §1

In the next assay the target is Cytochrome P450 2D6 (Homo sapiens, UniProt P10635). Kind of assay: Inhibition of MAMC O-dealkylation mediated by human Cytochrome P450 2D6 expressed in human lymphoblastoid cell line. The gist of the method: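 Human CYP2D6 (1 nM) competition run as a microplate-reader fluorescence assay. MAMC is the substrate at 10 μM final, with and without a range of inhibitor concentrations. IC50 is obtained by nonlinear least-squares one-site competition fitting.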
Cytochrome P450 2D6, sequence (P10635 whole entry): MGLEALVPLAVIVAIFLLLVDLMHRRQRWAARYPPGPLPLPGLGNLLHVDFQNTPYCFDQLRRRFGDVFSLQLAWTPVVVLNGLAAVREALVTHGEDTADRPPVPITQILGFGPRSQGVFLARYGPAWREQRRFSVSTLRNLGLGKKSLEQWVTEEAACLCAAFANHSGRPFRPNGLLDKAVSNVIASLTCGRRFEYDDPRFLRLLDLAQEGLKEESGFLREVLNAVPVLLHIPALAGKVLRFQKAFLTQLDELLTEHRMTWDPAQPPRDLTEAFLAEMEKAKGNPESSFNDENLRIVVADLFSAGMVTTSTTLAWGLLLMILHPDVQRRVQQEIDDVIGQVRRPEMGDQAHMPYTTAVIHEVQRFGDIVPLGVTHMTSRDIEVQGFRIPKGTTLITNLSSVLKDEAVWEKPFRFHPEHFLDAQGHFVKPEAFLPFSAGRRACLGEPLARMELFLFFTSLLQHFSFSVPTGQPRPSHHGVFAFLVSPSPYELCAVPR

The target in the next assay is T3, Cytochrome P450 2D3 (Rattus norvegicus, UniProt P12938).
T3 sequence (P12938 whole entry): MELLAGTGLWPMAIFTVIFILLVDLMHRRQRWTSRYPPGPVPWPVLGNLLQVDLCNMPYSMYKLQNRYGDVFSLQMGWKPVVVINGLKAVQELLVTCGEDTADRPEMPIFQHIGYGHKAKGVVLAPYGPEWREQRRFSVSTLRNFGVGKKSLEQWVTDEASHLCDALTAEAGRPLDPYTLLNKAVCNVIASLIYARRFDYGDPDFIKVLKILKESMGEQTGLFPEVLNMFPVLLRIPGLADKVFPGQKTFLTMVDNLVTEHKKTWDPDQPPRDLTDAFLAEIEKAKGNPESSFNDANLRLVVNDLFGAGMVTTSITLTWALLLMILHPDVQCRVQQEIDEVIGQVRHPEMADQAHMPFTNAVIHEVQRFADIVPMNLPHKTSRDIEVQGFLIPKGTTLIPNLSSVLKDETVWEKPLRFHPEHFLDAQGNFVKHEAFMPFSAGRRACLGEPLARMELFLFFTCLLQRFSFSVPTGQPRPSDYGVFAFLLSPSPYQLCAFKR
Kind of assay: Inhibition of MAMC O-dealkylation mediated by rat Cytochrome P450 2D3 expressed in Saccharomyces cerevisiae. The gist of the method:
as §1

A further assay deals with T4, Cytochrome P450 2D1 (Rattus norvegicus, UniProt P10633).
T4 sequence (P10633 whole entry): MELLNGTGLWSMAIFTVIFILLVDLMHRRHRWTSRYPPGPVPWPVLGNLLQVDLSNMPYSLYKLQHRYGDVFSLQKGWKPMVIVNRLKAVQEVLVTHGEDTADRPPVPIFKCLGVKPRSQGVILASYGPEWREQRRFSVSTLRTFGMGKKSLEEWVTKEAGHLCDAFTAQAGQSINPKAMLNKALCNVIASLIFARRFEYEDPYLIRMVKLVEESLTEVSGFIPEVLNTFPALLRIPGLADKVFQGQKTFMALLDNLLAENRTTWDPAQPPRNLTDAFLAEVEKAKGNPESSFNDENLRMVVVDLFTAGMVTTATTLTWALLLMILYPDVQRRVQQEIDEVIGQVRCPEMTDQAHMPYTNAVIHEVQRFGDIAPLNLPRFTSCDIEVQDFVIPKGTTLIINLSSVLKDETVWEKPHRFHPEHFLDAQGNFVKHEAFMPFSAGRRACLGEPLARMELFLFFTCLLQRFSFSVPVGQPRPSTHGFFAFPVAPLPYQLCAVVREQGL
Kind of assay: Inhibition of MAMC O-dealkylation mediated by rat Cytochrome P450 2D1 expressed in Saccharomyces cerevisiae. The gist of the method:
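Rat CYP2D isozymes are singly expressed in S. cerevisiae and used as microsomes in 100 mM phosphate, pH 7.4, at 37 °C. Enzyme concentrations are 52.0 nM (2D1), 3.1 nM (2D2), 3.6 nM (2D3) and 21.9 nM (2D4). MAMC is 100 μM final, with or without varying inhibitor, after a 5 min preincubation. NADPH-regenerating system is added to start the reaction.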

As usually defined, the IC50 is the concentration that gives 50% inhibition. Lower therefore signals inhibition by little substance. As for `[H]/N=C(/N)N/C(=N/[H])NCCc1ccccc1` [PHENFORMIN], the IC50 stood at 833 µM against Cytochrome P450 2D4, 45.4 µM against Cytochrome P450 2D26, 27 µM against Cytochrome P450 2D6 and 1930 µM on Cytochrome P450 2D3.

As for `C=C[C@H]1C[N@@]2CC[C@H]1C[C@@H]2[C@@H](O)c1ccnc2ccc(OC)cc12` [QUINIDINE], the IC50 at Cytochrome P450 2D4 stood at 47.2 µM; against Cytochrome P450 2D1, 19.9 µM; on Cytochrome P450 2D3 it was 26.9 µM.

As to `CNCCC=C1c2ccccc2CCc2ccccc21` [NORTRIPTYLINE], the IC50 against Cytochrome P450 2D4 turned out to be 19.3 µM; against Cytochrome P450 2D26, 1.9 µM; against Cytochrome P450 2D6, 2.3 µM; at Cytochrome P450 2D1, 204 µM; against Cytochrome P450 2D3 it was 14.2 µM.

As for `C=C[C@H]1C[N@@]2CC[C@H]1C[C@H]2[C@H](O)c1ccnc2ccc(OC)cc12` [QUININE], the IC50 against Cytochrome P450 2D4 turned out to be 1.7 µM; at Cytochrome P450 2D1, 46.5 µM; against Cytochrome P450 2D3, 12 µM.

For the molecule `COc1ccc2c(CN(C)C)cc(=O)oc2c1`, the IC50 on Cytochrome P450 2D4 is 1180 µM; against Cytochrome P450 2D26 it was 307 µM; at Cytochrome P450 2D6, 74.2 µM; on Cytochrome P450 2D1 it was 329 µM; against Cytochrome P450 2D3, 862 µM.

For `N=C(N)N1CCc2ccccc2C1` [DEBRISOQUIN], the IC50 against Cytochrome P450 2D4 was found to be 747 µM; at Cytochrome P450 2D26, 107 µM; against Cytochrome P450 2D6, 23.8 µM; against Cytochrome P450 2D1 it was 529 µM; against Cytochrome P450 2D3, 1750 µM.

With `CC(C)NC[C@H](O)COc1cccc2ccccc12` [LEVOPROPRANOLOL], the 50% inhibitory concentration (IC50) against Cytochrome P450 2D4 was determined as 133 µM; on Cytochrome P450 2D26 it was 0.35 µM; against Cytochrome P450 2D1, 571 µM; at Cytochrome P450 2D3, 172 µM.

As for `CC(C)NC[C@@H](O)COc1cccc2ccccc12` [DEXPROPRANOLOL], the IC50 against Cytochrome P450 2D4 was 117 µM; at Cytochrome P450 2D26 it was 0.42 µM; against Cytochrome P450 2D1, 182 µM; on Cytochrome P450 2D3 it was 155 µM.

As to `COc1ccc2c3c1O[C@H]1[C@@H](O)C=C[C@H]4[C@@H](C2)N(C)CC[C@@]341` [CODEINE], the IC50 at Cytochrome P450 2D4 was determined as 2220 µM; at Cytochrome P450 2D26 it was 238 µM; against Cytochrome P450 2D1, 1320 µM; against Cytochrome P450 2D3, 4090 µM.

Take `COc1ccc2c(c1)[C@]13CCCC[C@@H]1[C@H](C2)N(C)CC3` [DEXTROMETHORPHAN]: the IC50 on Cytochrome P450 2D4 came to 136 µM; at Cytochrome P450 2D26, 5.6 µM; against Cytochrome P450 2D6, 1.8 µM; on Cytochrome P450 2D1, 264 µM; at Cytochrome P450 2D3, 18.6 µM.
